Numbered stars: 1 amine (or outer) side, 2 acyl side, 3 side chain; on linkers, the order of the positions; unused ones are H or OH. Square brackets hold non-standard residues; d marks the D form. Peptide text beside a SMILES is read from it. * marks the point of attachment. ξ: configuration not given here. X1 = CC(C)C[C@H](N[*:1])[C@@H](O)C[C@H](C(=O)[*:2])C(C)C; X2 = OC[C@H]1O[C@@H](O)[C@H](N*)[C@H](O)[C@@H]1O; NH(2-picolyl-N-oxide) = [O-][n+]1ccccc1CN*; NMeH = CN[C@@H](Cc1c[nH]cn1)C(=O)O; NHCH2(2-pyridyl) = c1ccc(CN*)nc1; Ile(3ξ) = CCC(C)[C@H](N)C(=O)O; NHC(CH2OH)3 = OCC(CO)(CO)N*; Boc = CC(C)(C)OC(=O)*; CO = O=C([*:1])[*:2]

Assay [1] can be described thus: The dissociation constant determined by fluorescence displacement assay. In a few lines: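 Unlabeled inhibitor (6.6 and 13 nM) then added for 2.5 h more, with fluorescence read before and after each addition. Kd fitted from predicted binding curves or numerical solution, as the mean of three duplicate determinations.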
Assay [2] addresses T1, Renin (Homo sapiens, UniProt P00797).
T1 sequence (P00797 whole entry): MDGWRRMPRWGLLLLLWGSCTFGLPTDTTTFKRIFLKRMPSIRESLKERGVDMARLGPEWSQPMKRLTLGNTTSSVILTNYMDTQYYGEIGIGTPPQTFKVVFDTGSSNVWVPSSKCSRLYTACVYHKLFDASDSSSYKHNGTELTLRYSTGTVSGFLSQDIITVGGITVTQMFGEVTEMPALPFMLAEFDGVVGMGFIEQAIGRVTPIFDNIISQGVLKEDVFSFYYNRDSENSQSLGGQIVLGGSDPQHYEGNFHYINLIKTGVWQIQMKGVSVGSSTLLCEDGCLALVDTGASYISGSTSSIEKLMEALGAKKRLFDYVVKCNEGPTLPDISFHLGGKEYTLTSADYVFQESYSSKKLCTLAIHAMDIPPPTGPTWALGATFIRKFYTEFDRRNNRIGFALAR
Description: In vitro inhibition constants using recombinant human renin assay.

Assay [3] deals with T1, Renin. Description: In vitro inhibition of human renin by radio-immuno assay of angiotensin I (ANG I).

For the compound `CC[C@H](C)[C@H](NC(=O)[C@@H](C[C@H](O)[C@H](CC(C)C)NC(=O)[C@H](Cc1c[nH]cn1)N(C)C(=O)[C@H](Cc1ccccc1)NC(=O)[C@@H]1CCCN1C(=O)NC(CO)(CO)CO)C(C)C)C(=O)NCc1ccccn1` ({NHC(CH2OH)3-CO}-PF[NMeH][X1]I-{NHCH2(2-pyridyl)}), binding in assay [1] was characterised by a dissociation constant (Kd) of 0.111 nM. That is a sub-nanomolar value.

Compound `CCC(C)[C@H](NC(=O)[C@@H](C[C@H](O)[C@H](CC(C)C)NC(=O)[C@H](Cc1c[nH]cn1)N(C)C(=O)[C@H](Cc1ccccc1)NC(=O)[C@@H]1CCCN1C(=O)NC(CO)(CO)CO)C(C)C)C(=O)NCc1cccc[n+]1[O-]` (some centres not stated) ({NHC(CH2OH)3-CO}-PF[NMeH][X1][Ile(3ξ)]-{NH(2-picolyl-N-oxide)}) returned a Kd in assay [1] of 0.033 nM.

The compound `CC[C@H](C)[C@H](NC(=O)[C@@H](C[C@H](O)[C@H](CC(C)C)NC(=O)[C@H](Cc1c[nH]cn1)N(C)C(=O)[C@H](Cc1ccccc1)NC(=O)[C@@H]1CCCN1C(=O)OC(C)(C)C)C(C)C)C(=O)NCc1ccccn1` [DITEKIREN] registered a Kd in assay [1] of 0.04 nM. In addition, the Ki in assay [2] was 0.04 nM. The IC50 in assay [3] is 0.26 nM.

`CC[C@H](C)[C@H](NC(=O)[C@@H](C[C@H](O)[C@H](CC(C)C)NC(=O)[C@H](Cc1c[nH]cn1)NC(=O)[C@@H](Cc1ccccc1)NS(=O)(=O)c1cccc2c(N(C)C)cccc12)C(C)C)C(=O)NCc1ccccn1` yielded a Kd in assay [1] of 0.066 nM. Besides, the Ki in assay [2] was determined as 0.043 nM. This compound also gave an IC50 in assay [3] of 0.24 nM.

The compound `CC[C@H](C)[C@H](NC(=O)[C@@H](C[C@H](O)[C@H](CC(C)C)NC(=O)[C@H](Cc1c[nH]cn1)N(C)C(=O)[C@H](Cc1ccccc1)NC(=O)[C@@H]1CCCN1C(=O)OC(C)(C)C)C(C)C)C(=O)NC(CO)(CO)CO` (Boc-PF[NMeH][X1]I-{NHC(CH2OH)3}) showed a Kd in assay [1] of 0.044 nM. The compound also gave an IC50 in assay [3] of 0.26 nM.

In assay [3], `CC[C@H](C)[C@H](NC(=O)[C@@H](C[C@H](O)[C@H](CC(C)C)NC(=O)[C@H](Cc1cnc[nH]1)N(C)C(=O)[C@H](Cc1ccccc1)NC(=O)[C@@H]1CCCN1C(=O)NC(CO)(CO)CO)C(C)C)C(=O)NCc1ccccn1` ({NHC(CH2OH)3-CO}-PF[NMeH][X1]I-{NHCH2(2-pyridyl)}) had a half-inhibitory concentration (IC50) of 0.33 nM.

On to `CC[C@H](C)[C@H](NC(=O)[C@@H](C[C@H](O)[C@H](CC(C)C)NC(=O)[C@H](Cc1cnc[nH]1)N(C)C(=O)[C@H](Cc1ccccc1)NC(=O)[C@@H]1CCCN1C(=O)OC(C)(C)C)C(C)C)C(=O)NCc1cccc[n+]1[O-]` (Boc-PF[NMeH][X1]I-{NH(2-picolyl-N-oxide)}), for which the IC50 in assay [3] was found to be 0.33 nM.

For the compound `CCC(C)[C@H](NC(=O)[C@@H](C[C@H](O)[C@H](CC(C)C)NC(=O)[C@H](Cc1cnc[nH]1)N(C)C(=O)[C@H](Cc1ccccc1)NC(=O)[C@@H]1CCCN1C(=O)NC(CO)(CO)CO)C(C)C)C(=O)NCc1cccc[n+]1[O-]` (some centres not stated) ({NHC(CH2OH)3-CO}-PF[NMeH][X1][Ile(3ξ)]-{NH(2-picolyl-N-oxide)}), the Ki in assay [2] was 0.051 nM. For the same compound, the midpoint of inhibition in assay [3], the IC50, lay at 0.58 nM.

In assay [1], `CC[C@H](C)[C@H](NC(=O)[C@@H](C[C@H](O)[C@H](CC(C)C)NC(=O)[C@H](Cc1c[nH]cn1)N(C)C(=O)[C@H](Cc1ccccc1)NC(=O)[C@@H]1CCCN1C(=O)OC(C)(C)C)C(C)C)C(=O)NCc1cccc[n+]1[O-]` (Boc-PF[NMeH][X1]I-{NH(2-picolyl-N-oxide)}) had a Kd of 0.131 nM.

Take `CC[C@H](C)[C@H](NC(=O)[C@@H](C[C@H](O)[C@H](CC(C)C)NC(=O)[C@H](Cc1c[nH]cn1)N(C)C(=O)[C@H](Cc1ccccc1)NC(=O)[C@@H]1CCCN1C(=O)N[C@@H]1[C@H](O)[C@H](O)[C@@H](CO)O[C@H]1O)C(C)C)C(=O)NCc1cccc[n+]1[O-]` ({X2-CO}-PF[NMeH][X1]I-{NH(2-picolyl-N-oxide)}): in assay [1], the Kd stood at 0.434 nM. In assay [3], this compound came in with an IC50 of 1.1 nM.

The Kd is a measure of binding affinity in units of concentration. The Ki is a dissociation constant, usually derived from enzyme kinetics or from competition with a known ligand. Broadly, the IC50 is the concentration at which inhibition is half-maximal.
